For experiment [1], the species on record is Homo sapiens. Nature of the experiment: Selectivity ratio of IC50 for HDAC8 (unknown origin) to IC50 for HDAC6 (unknown origin).
Experiment [2] is filed under the species Homo sapiens. Nature of the experiment: Selectivity ratio of IC50 for HDAC1 (unknown origin) to IC50 for HDAC6 (unknown origin).
The target of experiment [3] is T1, Protein deacetylase HDAC6 (Homo sapiens) (UniProt Q9UBN7).
T1 sequence (whole entry): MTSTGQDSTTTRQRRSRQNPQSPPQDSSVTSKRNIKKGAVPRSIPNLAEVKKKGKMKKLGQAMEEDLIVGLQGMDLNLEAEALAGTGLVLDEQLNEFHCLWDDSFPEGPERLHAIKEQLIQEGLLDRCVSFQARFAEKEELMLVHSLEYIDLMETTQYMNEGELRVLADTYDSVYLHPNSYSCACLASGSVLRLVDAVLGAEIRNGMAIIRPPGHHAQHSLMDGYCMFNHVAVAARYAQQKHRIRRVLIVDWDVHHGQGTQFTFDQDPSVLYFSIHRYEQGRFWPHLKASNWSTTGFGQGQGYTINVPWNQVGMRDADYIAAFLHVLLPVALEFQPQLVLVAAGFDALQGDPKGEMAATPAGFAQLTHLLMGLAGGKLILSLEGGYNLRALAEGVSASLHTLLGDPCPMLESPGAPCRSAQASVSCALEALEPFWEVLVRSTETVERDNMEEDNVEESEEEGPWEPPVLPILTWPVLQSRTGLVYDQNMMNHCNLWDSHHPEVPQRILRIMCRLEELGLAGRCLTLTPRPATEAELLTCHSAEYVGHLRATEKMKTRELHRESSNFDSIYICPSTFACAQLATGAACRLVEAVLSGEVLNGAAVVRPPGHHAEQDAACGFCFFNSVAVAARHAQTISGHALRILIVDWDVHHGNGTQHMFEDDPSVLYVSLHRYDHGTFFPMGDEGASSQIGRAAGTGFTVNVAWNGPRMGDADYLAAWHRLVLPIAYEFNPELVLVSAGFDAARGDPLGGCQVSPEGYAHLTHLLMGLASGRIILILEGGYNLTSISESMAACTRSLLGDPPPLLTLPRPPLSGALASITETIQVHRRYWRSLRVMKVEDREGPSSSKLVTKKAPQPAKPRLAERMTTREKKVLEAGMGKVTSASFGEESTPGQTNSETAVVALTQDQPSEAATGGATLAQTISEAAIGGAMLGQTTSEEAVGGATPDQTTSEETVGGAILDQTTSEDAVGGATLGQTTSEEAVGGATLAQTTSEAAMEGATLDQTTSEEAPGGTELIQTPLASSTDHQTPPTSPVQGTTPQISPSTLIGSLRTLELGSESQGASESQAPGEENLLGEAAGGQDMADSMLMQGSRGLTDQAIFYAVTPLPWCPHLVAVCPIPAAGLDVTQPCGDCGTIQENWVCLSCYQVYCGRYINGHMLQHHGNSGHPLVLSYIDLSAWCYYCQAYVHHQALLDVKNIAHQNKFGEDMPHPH
The experiment can be described thus: Potency index, ratio of tubastatin-A IC50 to test compound IC50 for HDAC6 (unknown origin) using Ac-LeuGlyLy-s(Ac)-AMC as substrate preincubated for 10 mins followed by substrate addition and further incubated for 2 hrs by fluorescence microtiter plate reader assay.

For experiment [4], the target named is T1, Protein deacetylase HDAC6 (Homo sapiens). Nature of the experiment: Inhibition of HDAC6 in human HL-60 cells assessed as increase in acetylation of alpha tubulin by Western blot analysis. It is filed as cell-based. As to conditions: TDE = time-dependent effect. A digest of the protocol:
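HL-60 cells treated 12 h or 24 h, pelleted, lysed in RIPA with 1 mM PMSF on ice 30 min, cleared at 4 °C; lysates run on 12.5% SDS-PAGE, blotted to PVDF, blocked in 5% milk 1 h, probed overnight at 4 °C for acetyl-α-tubulin, acetyl-H3 and GAPDH, secondary 1 h, ECL detection.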

A further experiment has as its system NCI-H929. The experiment can be described thus: Antiproliferative activity against human NCI-H929 cells assessed as inhibition of cell proliferation after 48 hrs by MTT assay. The format is functional, cell-based. The note with it: NCI-H929, 48 h. A digest of the protocol:
(§1)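 Leukemia/myeloma lines grown in RPMI1640 with 10% FBS at 37 °C, 5% CO2; seeded at 3500–4000 cells/well, cultured overnight, then exposed to serial dilutions for 48 h.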
In general terms: Tetrazolium assays rely on reduction of a dye to a coloured formazan, in cell work by metabolically active cells.

In a further experiment the test system is HEL. The experiment can be described thus: Antiproliferative activity against human HEL cells assessed as inhibition of cell proliferation after 48 hrs by MTT assay. The format is functional, cell-based. Put shortly: as §1
Experiment [5] has as its system HL-60. The experiment can be described thus: Induction of apoptosis in human HL-60 cells assessed as late apoptotic cells at 3 uM after 48 hrs by Annexin V-FITC/propidium iodide staining based flow cytometric analysis (reference value: 1.45%). It is filed as functional. Put shortly:
(§2)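 HL-60 cells (1 × 10^6/well) exposed 48 h to compound dilutions, collected, PBS-washed, resuspended in Annexin V-FITC binding buffer, stained with propidium iodide and Annexin V-FITC for 15 min, then analysed by flow cytometry.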

The next experiment deals with Histone deacetylase 1 (Homo sapiens, UniProt Q13547). The experiment can be described thus: Inhibition of HDAC1 (unknown origin) using Ac-LeuGlyLys(Ac)-AMC as substrate preincubated for 10 mins followed by substrate addition and further incubated for incubated for 1 hrs by fluorescence microtiter plate reader assay.
Chain of Histone deacetylase 1 (Q13547 whole entry): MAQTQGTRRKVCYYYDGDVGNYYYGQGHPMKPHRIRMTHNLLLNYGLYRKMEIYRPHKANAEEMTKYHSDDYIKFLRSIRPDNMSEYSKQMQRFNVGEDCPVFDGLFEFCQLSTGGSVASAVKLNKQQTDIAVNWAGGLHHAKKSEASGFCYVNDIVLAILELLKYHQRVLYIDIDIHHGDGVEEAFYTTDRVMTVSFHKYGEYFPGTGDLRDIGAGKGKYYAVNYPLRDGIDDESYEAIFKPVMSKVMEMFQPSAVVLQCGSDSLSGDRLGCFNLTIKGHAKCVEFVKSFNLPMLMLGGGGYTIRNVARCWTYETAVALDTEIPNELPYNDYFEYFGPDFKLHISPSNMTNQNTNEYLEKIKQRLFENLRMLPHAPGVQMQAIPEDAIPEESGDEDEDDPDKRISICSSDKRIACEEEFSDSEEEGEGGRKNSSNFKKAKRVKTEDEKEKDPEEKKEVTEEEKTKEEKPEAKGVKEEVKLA
For experiment [6], the system named is HL-60. Nature of the experiment: Induction of mitochondrial membrane potential depolarization in human HL-60 cells at 3 uM by fluorescence assay. It is filed as functional, cell-based. As to conditions: time hrs <=24, TDE = time-dependent effect. A digest of the protocol: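 HL-60 cells (1 × 10^6) seeded overnight, exposed to compound or vehicle (0.2% DMSO) for the indicated times, then loaded with TMRE (100 nM) 30 min at 37 °C; washed three times in PBS, fluorescence read at Ex 540/Em 579 nm.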

For experiment [7], the target named is T2, Protein deacetylase HDAC6 (Homo sapiens, UniProt Q9UBN7).
T2 sequence (Q9UBN7 whole entry): T1 sequence (whole entry)
Nature of the experiment: Inhibition of HDAC6 (unknown origin) using Ac-LeuGlyLy-s(Ac)-AMC as substrate preincubated for 10 mins followed by substrate addition and further incubated for 2 hrs by fluorescence microtiter plate reader assay.

The test system of experiment [8] is HL-60. Nature of the experiment: Induction of apoptosis in human HL-60 cells assessed as early apoptotic cells at 3 uM after 48 hrs by Annexin V-FITC/propidium iodide staining based flow cytometric analysis (reference value: […]%). It is filed as functional. In general terms: Flow cytometry measures light scatter and fluorescence of single cells or particles in a stream.

For experiment [9], the species on record is Homo sapiens. Nature of the experiment: Selectivity ratio of IC50 for HDAC2 (unknown origin) to IC50 for HDAC6 (unknown origin).
The subject of experiment [10] is HL-60. The experiment can be described thus: Induction of apoptosis in human HL-60 cells assessed as necrotic cells at 3 uM after 48 hrs by Annexin V-FITC/propidium iodide staining based flow cytometric analysis (reference value: 0.017%). It is filed as functional. Put shortly: as §2
Experiment [11] is described as follows: Cytotoxicity against human GEC1 cells assessed as decrease in cell viability after 48 hrs by MTT assay. As to conditions: GEC1, 48 h. The format is cell-based. A digest of the protocol:
(§3)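 Normal cells: HUVECs in RPMI1640 with 10% FBS plus 0.1% heparin, GEC-1 in RPMI1640 with 10% FBS. Seeded 8 h, then treated with serial dilutions for 48 h; 0.5% MTT for 4 h, supernatant removed, DMSO added, absorbance read at 570 nm.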

Experiment [12] deals with HL-60. Nature of the experiment: Induction of apoptosis in human HL-60 cells assessed as activation of caspase-3 at 3 uM measured by fluorescence assay. It is filed as functional, cell-based.
A further experiment has as its system KG-1. Nature of the experiment: Antiproliferative activity against human KG-1 cells assessed as inhibition of cell proliferation after 48 hrs by MTT assay. The format is functional, cell-based. As to conditions: KG-1, 48 h. Put shortly: as §1
The subject of a further experiment is HUVEC. The experiment can be described thus: Cytotoxicity against human HUVEC cells assessed as decrease in cell viability after 48 hrs by MTT assay. The format is cell-based. A digest of the protocol:
as §3

Molecules are shown by their SMILES. Calls of active or inactive are those of the source. The calls are words filed in the database; no cut-off is given here.

Consider `O=C(NO)c1ccc(CN2C(=O)C(Cc3ccccc3)N(Cc3cccnc3)C2=O)cc1` (racemic), for which the Ratio IC50 in the experiment listed under Homo sapiens [1] came out at 1640; in the experiment filed under Homo sapiens [2] it was 5540; in experiment [3], 12; in the experiment filed under Homo sapiens [9], 5860. The inhibition entry in experiment [4] is “Tde”. For the same molecule, the IC50 came to 7.61 µM in the experiment with NCI-H929; 4.58 µM with HEL; 11.6 µM at Histone deacetylase 1; 2.1 nM in experiment [7]; 68.2 µM in [11]; 7.04 µM in the experiment on KG-1. Moreover, in the experiment with HUVEC, the IC50 was found to be 83.1 µM. The Activity in the experiment with HL-60 [5] was 10%; with HL-60 [6], “Tde”; in the experiment with HL-60 [8], 10.5%; in the experiment on HL-60 [10], 0.035%. Also, the result in the experiment with HL-60 [12] was Active.

Broadly, the IC50 is the concentration needed to halve the response being measured.
